In ChEMBL document CHEMBL1123397, “Antiarrhythmic activity of 17 beta-aminoestratrienes. Comparison of 3-ols and 3-acetates with the corresponding 3-(3-amino-2-hydroxypropyl) ethers” (1986):
In brackets after ≈: the same amount, converted by molar mass. Activity calls are given as the source filed them. No cut-off for these calls is given here.

Assays:
Rattus norvegicus [1] = test: Mean change in heart rate recorded 14 min after the administration of compound.; type: functional
How it was run: (§1)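 Test drug or vehicle was given i.v., and isoprenaline (10 µg/kg) 14 min later. Heart rate was read from the lead II ECG just before drug, at 14 min (pre-isoprenaline) and 1 min after isoprenaline. Compared by Student's t test; 7–12 animals per group; mean ± SEM.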

Rattus norvegicus [2] = test: Effect on heart rate before isoprenaline induced tachycardia in the anesthetized rat at 2 mg/kg dose; type: functional; how it was run: as §1
Cavia porcellus = organism: Cavia porcellus; test: Concentration required to reduce maximum following frequencu (MFF) of isolated guinea pig atria by 25%; type: functional
How it was run: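 Guinea pig left atria in an organ bath of Krebs solution at 35 °C, gassed with carbogen, electrically driven, isometric contractions recorded. Drugs added cumulatively; maximum following frequency determined 6 min after each concentration. Concentration reducing MFF by 25% (EC25) calculated from six preparations.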

Rattus norvegicus [3] = organism: Rattus norvegicus; test: Maximum increase in heart rate evoked by isoprenaline.; type: functional; how it was run: as §1
Rattus norvegicus [4] = test: Effect on heart rate after isoprenaline induced tachycardia in the anesthetized rat at 2 mg/kg dose; type: functional
How it was run: (§2)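 Same ligation protocol in anaesthetised male Wistar rats. Heart rate was taken from the lead II ECG at three points: just before i.v. drug or vehicle, 14 min after it (just before isoprenaline 10 μg/kg), and 1 min after isoprenaline. Pre vs post rates and isoprenaline responses vs controls were compared by Student's t test. Mean ± SEM of 7-12 observations.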

Rattus norvegicus [5] = test: Effect of teh compound on heart rate on 1 min post isoprenaline induced tachycardia in the anesthetized rat at 2.0 mg/kg dose.; type: functional; how it was run: as §2
Mus musculus [6] = organism: Mus musculus; test: ED 50 value against aconitine-induced arrhythmias in mice; IA is Inactive; type: functional, organism-based
How it was run: (§3)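 Anaesthetised mice were given test compound intraperitoneally, then aconitine intravenously to induce arrhythmia. At least three doses were tested in separate groups (n = 6-10). ED50 is the dose raising the arrhythmogenic aconitine dose 50% above the control requirement.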

Mus musculus [7] = organism: Mus musculus; test: ED 50 value against aconitine-induced arrhythmias in mice; type: functional; how it was run: as §3
Rattus norvegicus [8] = test: Effective dose that antagonized arrhythmias evoked by coronary artery ligation in the rat was measured at 2.0 mg/kg dose; type: functional
Rattus norvegicus [9] = test: Compound was tested for antagonism of Ventricular Fibrilloflutter (VF) evoked by coronary artery ligation in the rat measured at 1 mg/kg dose; type: functional, Heart
How it was run: (§4)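 Male Wistar rats, anaesthetised and artificially ventilated, with left thoracotomy; silk suture under main left coronary artery. After stabilization, test drug or vehicle i.v.; 14 min later isoprenaline 10 μg/kg; 1 min after that the ligature was tightened and VF incidence recorded over 30 min. Carotid pressure and lead II ECG monitored continuously. 7-12 animals per group.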

Rattus norvegicus [10] = test: Effect on heart rate after isoprenaline induced tachycardia in the anesthetized rat at 1 mg/kg dose; type: functional; how it was run: as §2
Rattus norvegicus [11] = test: Effect on heart rate on 1 min post isoprenaline induced tachycardia in the anesthetized rat at 1.0 mg/kg dose.; type: functional; how it was run: as §1
Rattus norvegicus [12] = test: Antagonism of Ventricular Fibrilloflutter (VF) evoked by coronary artery ligation in the rat measured at 2 mg/kg dose; type: functional, Heart; how it was run: as §4
Rattus norvegicus [13] = test: Effect on heart rate before isoprenaline induced tachycardia in the anesthetized rat at 1 mg/kg dose; type: functional; how it was run: as §2
Rattus norvegicus [14] = test: Effect on heart rate on 1 min post isoprenaline induced tachycardia in the anesthetized rat at 2.0 mg/kg dose.; type: functional; how it was run: as §1

CNC1CC[C@H]2[C@@H]3CCc4cc(OCC(O)CNC(C)C)ccc4[C@H]3CC[C@]12C (some centres undefined)
Change (Rattus norvegicus [1]): -22.6%
Heart rate (Rattus norvegicus [2]): 407 beats min-1
EC25 (Cavia porcellus): 11.9 µg/mL (≈ 29.7 µM)
Increase (Rattus norvegicus [3]): 1%
Heart rate (Rattus norvegicus [4]): 315 beats min-1
Heart rate (Rattus norvegicus [5]): 318 beats min-1
ED50 (Mus musculus [6]): inactive

CN(C)C1CC[C@H]2[C@@H]3CCc4cc(O)ccc4[C@H]3CC[C@]12C (some centres undefined)
EC25 (Cavia porcellus): 1.65 µg/mL (≈ 5.51 µM)
ED50 (Mus musculus [7]): 4.4 mg/kg

CC(C)NCC(O)COc1ccc2c(c1)CC[C@@H]1[C@@H]2CC[C@]2(C)C(N(C)C)CC[C@@H]12 (some centres undefined)
Change (Rattus norvegicus [1]): -4.4%
EC25 (Cavia porcellus): 16.1 µg/mL (≈ 38.8 µM)
ED50 at 2 mg/kg (Rattus norvegicus [8]): < 1 mg/kg
VF (Rattus norvegicus [9]): 29%
Heart rate (Rattus norvegicus [10]): 387 beats min-1
Heart rate (Rattus norvegicus [11]): 393 beats min-1
Increase (Rattus norvegicus [3]): 1.6%
VF (Rattus norvegicus [12]): 14%
ED50 (Mus musculus [6]): inactive
Heart rate (Rattus norvegicus [13]): 405 beats min-1

CNC1CC[C@H]2[C@@H]3CCc4cc(O)ccc4[C@H]3CC[C@]12C (some centres undefined)
EC25 (Cavia porcellus): 2.09 µg/mL (≈ 7.32 µM)
ED50 (Mus musculus [7]): 8.2 mg/kg

CNC1CC[C@H]2[C@@H]3CCc4cc(OCC(O)CNC(C)(C)C)ccc4[C@H]3CC[C@]12C (some centres undefined)
Change (Rattus norvegicus [1]): -13.4%
Heart rate (Rattus norvegicus [2]): 387 beats min-1
EC25 (Cavia porcellus): 25.8 µg/mL (≈ 62.2 µM)
ED50 at 2 mg/kg (Rattus norvegicus [8]): < 2 mg/kg
Increase (Rattus norvegicus [3]): 0%
Heart rate (Rattus norvegicus [4]): 335 beats min-1
Heart rate (Rattus norvegicus [14]): 335 beats min-1
VF (Rattus norvegicus [12]): 0%
ED50 (Mus musculus [6]): inactive

CC(=O)Oc1ccc2c(c1)CC[C@@H]1[C@@H]2CC[C@]2(C)C(N(C)C)[C@H](O)C[C@@H]12 (some centres undefined)
EC25 (Cavia porcellus): 0.99 µg/mL (≈ 2.77 µM)
ED50 (Mus musculus [7]): 6.5 mg/kg

CNC1[C@H](O)C[C@H]2[C@@H]3CCc4cc(OCC(O)CNC(C)C)ccc4[C@H]3CC[C@]12C (some centres undefined)
EC25 (Cavia porcellus): 21 µg/mL (≈ 50.4 µM)
ED50 (Mus musculus [6]): inactive
